# Measurements from publication PMC10957407 (Food Chemistry: X, 2024).
# Experiments:
# 1-G12 = experiment: icELISA with mAb 1-G12; format: binding, Balb/c mice; conditions: for CR: CR%=IC50 6-GG/IC50 test compound x100%
# In short: (§1)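 Ascites-derived mAbs (caprylic acid–ammonium sulfate purified) from female Balb/c mice immunized with hapten–BSA. Plates coated with hapten–OVA in carbonate buffer (0.5 mol L−1, pH 9.6), blocked with 5% skim milk, washed with PBST, and detected with goat anti-mouse IgG-HRP; reaction stopped with 2 mol L−1 H2SO4. Analyte stocks (1 mg/mL, 70% methanol) were diluted in 10% methanol-PBS. IC50 values were fitted, and cross-reactivity was calculated for capsaicinoids, gingerol derivatives and eight other compounds.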
# 1-F12 = experiment: icELISA with mAb 1-F12; format: binding, Balb/c mice; conditions: for CR: CR%=IC50 6-GG/IC50 test compound x100%
# In short: as §1
# 1-D6 = experiment: icELISA with mAb 1-D6; format: binding, Balb/c mice; conditions: for CR: CR%=IC50 6-GG/IC50 test compound x100%
# In short: as §1
# 5-D8 = experiment: icELISA with mAb 5-D8; format: binding
# 6-AT6 = experiment: icELISA with mAb 6-AT6; format: binding
# 5-3H1 = experiment: icELISA with mAb 5-3H1; format: binding
# 4-AT4 = experiment: icELISA with mAb 4-AT4; format: binding
# 2-LD2 = experiment: icELISA with mAb 2-LD2; format: binding
# 3-LD3 = experiment: icELISA with mAb 3-LD3; format: binding
# [1] = mAb 1-G12, specific evaluation (Table 1, Fig. 3D)
# [2] = mAb 1-F12, specific evaluation (Table 1, Fig. 3B)
# [3] = mAb 1-D6, specific evaluation (Table 1, Fig. 3C)
# [4] = coating antigen Hapten 1-OVA, mAb 1-G12
# [5] = coating antigen Hapten 2-OVA, mAb 1-G12
# [6] = coating antigen Hapten 3-OVA, mAb 1-G12
# [7] = coating antigen Hapten 4-OVA, mAb 1-G12
# [8] = coating antigen Hapten 5-OVA, mAb 1-G12
# [9] = coating antigen Hapten 6-OVA, mAb 1-G12
# [10] = coating antigen Hapten 1-OVA, mAb 1-F12
# [11] = coating antigen Hapten 2-OVA, mAb 1-F12
# [12] = coating antigen Hapten 3-OVA, mAb 1-F12
# [13] = coating antigen Hapten 4-OVA, mAb 1-F12
# [14] = coating antigen Hapten 5-OVA, mAb 1-F12 (optimal combination)
# [15] = coating antigen Hapten 6-OVA, mAb 1-F12
# [16] = coating antigen Hapten 1-OVA, mAb 1-D6
# [17] = coating antigen Hapten 2-OVA, mAb 1-D6
# [18] = coating antigen Hapten 3-OVA, mAb 1-D6
# [19] = coating antigen Hapten 4-OVA, mAb 1-D6
# [20] = coating antigen Hapten 5-OVA, mAb 1-D6
# [21] = coating antigen Hapten 6-OVA, mAb 1-D6
smiles,measurement,setting,value
COc1cccc(CNC(=O)CC#N)c1 [2-Cyano-N-(3-methoxybenzyl) acetamide],IC50,1-G12; [1],>4 µg/mL
same,CR,1-G12; mAb 1-G12,<14.01%
same,IC50,1-F12; [2],>4 µg/mL
same,CR,1-F12; mAb 1-F12,<12.66%
same,IC50,1-D6; [3],>4 µg/mL
same,CR,1-D6; mAb 1-D6,<1.48%
CCCCCCCC(=O)CCc1cc(OC)c(O)c(C(=O)O)c1 [2-hydroxy-3-methoxy-5-(3-oxodecyl) benzoic acid],IC50,1-G12; [1],>4 µg/mL
same,CR,1-G12; mAb 1-G12,<14.01%
same,IC50,1-F12; [2],>4 µg/mL
same,CR,1-F12; mAb 1-F12,<12.66%
same,IC50,1-D6; [3],1.9528 µg/mL
same,CR,1-D6; mAb 1-D6,3.03%
COc1cc(CCC(=O)O)ccc1O [3-(4-Hydroxy-3-methoxyphenyl) propionic Acid],IC50,1-G12; [1],>4 µg/mL
same,CR,1-G12; mAb 1-G12,<14.01%
same,IC50,1-F12; [2],>4 µg/mL
same,CR,1-F12; mAb 1-F12,<12.66%
same,IC50,1-D6; [3],2.17533 µg/mL
same,CR,1-D6; mAb 1-D6,2.72%
"COc1cc(CNC(=O)CCCC/C=C/C(C)C)ccc1O [CPC, Capsaicin]",IC50,5-D8; coating antigen Hapten 1-OVA,0.03987 µg/mL
same,IC50,5-D8; coating antigen Hapten 2-OVA,0.54041 µg/mL
same,IC50,5-D8; coating antigen Hapten 3-OVA,0.56457 µg/mL
same,IC50,5-D8; coating antigen Hapten 4-OVA,0.02878 µg/mL
same,IC50,5-D8; coating antigen Hapten 5-OVA,0.04559 µg/mL
same,IC50,6-AT6; coating antigen Hapten 1-OVA,>4 µg/mL
same,IC50,6-AT6; coating antigen Hapten 2-OVA,>4 µg/mL
same,IC50,6-AT6; coating antigen Hapten 3-OVA,>4 µg/mL
same,IC50,6-AT6; coating antigen Hapten 4-OVA,>4 µg/mL
same,IC50,6-AT6; coating antigen Hapten 5-OVA,>4 µg/mL
same,IC50,6-AT6; coating antigen Hapten 6-OVA,>4 µg/mL
same,IC50,1-G12; [4],1.22906 µg/mL
same,IC50,1-G12; [5],>4 µg/mL
same,IC50,1-G12; [6],>4 µg/mL
same,IC50,1-G12; [7],0.83506 µg/mL
same,IC50,1-G12; [8],0.33939 µg/mL
same,IC50,1-G12; [9],0.66185 µg/mL
same,IC50,1-G12; [1],1.22906 µg/mL
same,CR,1-G12; mAb 1-G12,45.61%
same,IC50,5-3H1; coating antigen Hapten 1-OVA,1.15967 µg/mL
same,IC50,5-3H1; coating antigen Hapten 2-OVA,0.547 µg/mL
same,IC50,5-3H1; coating antigen Hapten 3-OVA,0.79417 µg/mL
same,IC50,5-3H1; coating antigen Hapten 4-OVA,0.02586 µg/mL
same,IC50,5-3H1; coating antigen Hapten 5-OVA,0.10327 µg/mL
same,IC50,4-AT4; coating antigen Hapten 1-OVA,0.00502 µg/mL
same,IC50,4-AT4; coating antigen Hapten 2-OVA,0.13283 µg/mL
same,IC50,4-AT4; coating antigen Hapten 3-OVA,0.27036 µg/mL
same,IC50,4-AT4; coating antigen Hapten 4-OVA,0.00651 µg/mL
same,IC50,4-AT4; coating antigen Hapten 5-OVA,0.00379 µg/mL
same,IC50,1-F12; [10],0.58442 µg/mL
same,IC50,1-F12; [11],>4 µg/mL
same,IC50,1-F12; [12],>4 µg/mL
same,IC50,1-F12; [13],0.79654 µg/mL
same,IC50,1-F12; [14],0.48151 µg/mL
same,IC50,1-F12; [15],1.35443 µg/mL
same,CR,1-F12; mAb 1-F12,86.62%
same,IC50,2-LD2; coating antigen Hapten 1-OVA,0.11875 µg/mL
same,IC50,2-LD2; coating antigen Hapten 2-OVA,0.00961 µg/mL
same,IC50,2-LD2; coating antigen Hapten 3-OVA,0.01715 µg/mL
same,IC50,2-LD2; coating antigen Hapten 4-OVA,0.00119 µg/mL
same,IC50,3-LD3; coating antigen Hapten 2-OVA,0.01016 µg/mL
same,IC50,3-LD3; coating antigen Hapten 3-OVA,0.03008 µg/mL
same,IC50,3-LD3; coating antigen Hapten 4-OVA,0.00387 µg/mL
same,IC50,1-D6; [16],>4 µg/mL
same,IC50,1-D6; [17],>4 µg/mL
same,IC50,1-D6; [18],>4 µg/mL
same,IC50,1-D6; [19],0.91716 µg/mL
same,IC50,1-D6; [20],0.93917 µg/mL
same,IC50,1-D6; [21],0.26434 µg/mL
same,IC50,1-D6; [3],>4 µg/mL
same,CR,1-D6; mAb 1-D6,<1.48%
"COc1cc(CNC(=O)CCCCCCC(C)C)ccc1O [DCPC, dihydrocapsaicin]",IC50,5-D8; coating antigen Hapten 1-OVA,0.00582 µg/mL
same,IC50,5-D8; coating antigen Hapten 2-OVA,0.16652 µg/mL
same,IC50,5-D8; coating antigen Hapten 3-OVA,0.05575 µg/mL
same,IC50,5-D8; coating antigen Hapten 4-OVA,0.0109 µg/mL
same,IC50,5-D8; coating antigen Hapten 5-OVA,0.01319 µg/mL
same,IC50,6-AT6; coating antigen Hapten 1-OVA,>4 µg/mL
same,IC50,6-AT6; coating antigen Hapten 2-OVA,>4 µg/mL
same,IC50,6-AT6; coating antigen Hapten 3-OVA,>4 µg/mL
same,IC50,6-AT6; coating antigen Hapten 4-OVA,>4 µg/mL
same,IC50,6-AT6; coating antigen Hapten 5-OVA,1.46054 µg/mL
same,IC50,6-AT6; coating antigen Hapten 6-OVA,>4 µg/mL
same,IC50,1-G12; [4],0.70085 µg/mL
same,IC50,1-G12; [5],>4 µg/mL
same,IC50,1-G12; [6],>4 µg/mL
same,IC50,1-G12; [7],0.72469 µg/mL
same,IC50,1-G12; [8],0.37358 µg/mL
same,IC50,1-G12; [9],0.35151 µg/mL
same,IC50,1-G12; [1],0.70085 µg/mL
same,CR,1-G12; mAb 1-G12,79.99%
same,IC50,5-3H1; coating antigen Hapten 1-OVA,0.01598 µg/mL
same,IC50,5-3H1; coating antigen Hapten 2-OVA,0.10263 µg/mL
same,IC50,5-3H1; coating antigen Hapten 3-OVA,0.25386 µg/mL
same,IC50,5-3H1; coating antigen Hapten 4-OVA,0.01135 µg/mL
same,IC50,5-3H1; coating antigen Hapten 5-OVA,0.03124 µg/mL
same,IC50,4-AT4; coating antigen Hapten 1-OVA,0.00581 µg/mL
same,IC50,4-AT4; coating antigen Hapten 2-OVA,0.05733 µg/mL
same,IC50,4-AT4; coating antigen Hapten 3-OVA,0.25387 µg/mL
same,IC50,4-AT4; coating antigen Hapten 4-OVA,0.01068 µg/mL
same,IC50,4-AT4; coating antigen Hapten 5-OVA,0.00313 µg/mL
same,IC50,1-F12; [10],0.55714 µg/mL
same,IC50,1-F12; [11],>4 µg/mL
same,IC50,1-F12; [12],>4 µg/mL
same,IC50,1-F12; [13],0.41585 µg/mL
same,IC50,1-F12; [14],0.14358 µg/mL
same,IC50,1-F12; [15],0.8841 µg/mL
same,IC50,1-F12; [2],0.55714 µg/mL
same,CR,1-F12; mAb 1-F12,90.86%
same,IC50,2-LD2; coating antigen Hapten 1-OVA,0.00947 µg/mL
same,IC50,2-LD2; coating antigen Hapten 2-OVA,0.00485 µg/mL
same,IC50,2-LD2; coating antigen Hapten 3-OVA,0.00154 µg/mL
same,IC50,2-LD2; coating antigen Hapten 4-OVA,0.00073 µg/mL
same,IC50,3-LD3; coating antigen Hapten 2-OVA,0.00124 µg/mL
same,IC50,3-LD3; coating antigen Hapten 3-OVA,0.00062 µg/mL
same,IC50,3-LD3; coating antigen Hapten 4-OVA,0.00184 µg/mL
same,IC50,1-D6; [16],0.96982 µg/mL
same,IC50,1-D6; [17],>4 µg/mL
same,IC50,1-D6; [18],>4 µg/mL
same,IC50,1-D6; [19],0.70128 µg/mL
same,IC50,1-D6; [20],0.58873 µg/mL
same,IC50,1-D6; [21],0.16792 µg/mL
same,IC50,1-D6; [3],0.96982 µg/mL
same,CR,1-D6; mAb 1-D6,6.10%
